Test results reported in ChEMBL document CHEMBL2203189, “Synthesis and pharmacology of 1-alkyl-3-(1-naphthoyl)indoles: steric and electronic effects of 4- and 8-halogenated naphthoyl substituents” (Bioorg Med Chem, 2012).
The source made the active and inactive calls.

What was measured:
[1] = system: Mus musculus; experiment: Hypothermic activity in Harlan ICR mouse assessed as change in rectal temperature at 86 umol/kg, iv at 30 mins; format: functional, organism-based
Method in brief: (§1)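 Male ICR mice, n = 6 per dose. Single probe dose iv in emulphor–ethanol–saline 1:1:18. Rectal temperature taken with a thermistor probe at 25 mm depth before dosing and at 30 min. Result given as change from pre-injection value (°C).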

[2] = species: Homo sapiens; experiment: Selectivity ratio of Ki for human CB1 receptor to Ki for human CB2 receptor
[3] = system: Mus musculus; experiment: Antinociceptive activity in Harlan ICR mouse assessed as latency to heat-induced tail flicking at 86 umol/kg, iv at 20 mins relative to control; format: functional
[4] = system: Mus musculus; experiment: Locomotor activity in Harlan ICR mouse assessed as inhibition of activity level at 86 umol/kg, iv from 5 to 15 mins by spontaneous locomotor activity test relative to vehicle treated control; format: functional
Method in brief: (§2)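 Male ICR mice, n = 6 per dose, single probe dose iv in emulphor–ethanol–saline 1:1:18. Photocell beam interruptions recorded over 10 min, at 5–15 min after dosing. Result given as % inhibition relative to the vehicle group.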

[5] = molecular target: T1, Cannabinoid receptor 1 (Homo sapiens, UniProt P21554); experiment: Displacement of [3H]CP55940 from human CB1 receptor expressed in HEK293 cells after 1 hr by liquid scintillation spectrophotometry; format: cell-based
Method in brief: (§3)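 Membranes (50 µg) from HEK-293 cells stably expressing human CB1, cultured in DMEM/10% FBS. Incubated with 0.5 nM [3H]CP55,940 and test compound at 1 nM–10 µM in buffer with BSA (5 mg/mL), 1 h at 30 °C. Nonspecific binding defined with excess unlabelled CP55,940. Filtered through GF/B, then scintillation counting.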

[6] = molecular target: Cannabinoid receptor 2 (Homo sapiens, UniProt P34972); experiment: Displacement of [3H]CP55940 from human CB2 receptor expressed in CHO cells after 1 hr by liquid scintillation spectrophotometry; format: cell-based
Method in brief: as §3, with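 “CHO” for “HEK-293”, “CB2,” for “CB1,”, “fetal calf serum.” for “FBS.”, “µM” for “µM in buffer”, “GF/B filtration,” for “Filtered through GF/B,”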

[7] = system: Mus musculus; experiment: Locomotor activity in Harlan ICR mouse assessed as inhibition of activity level at 77 umol/kg, iv from 5 to 15 mins by spontaneous locomotor activity test relative to vehicle treated control; format: functional; method in brief: as §2
[8] = system: Mus musculus; experiment: Antinociceptive activity in Harlan ICR mouse assessed as latency to heat-induced tail flicking at 77 umol/kg, iv at 20 mins relative to control; format: functional
[9] = system: Mus musculus; experiment: Hypothermic activity in Harlan ICR mouse assessed as change in rectal temperature at 77 umol/kg, iv at 30 mins; format: functional; method in brief: as §1
[10] = system: Mus musculus; experiment: Induction of catalepsy in Harlan ICR mouse at 77 umol/kg, iv at 40 mins measured for 5 mins by ring immobility test; format: functional
Method in brief: (§4)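 Male ICR mice given a single iv probe dose in emulphor–ethanol–saline 1:1:18. At 40 min placed on a 5.5 cm ring raised 16 cm and observed for 5 min by blinded raters. Up to 5 escapes allowed; mice escaping before 2.5 min excluded. Immobility index = time motionless / 300 s × 100.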

[11] = molecular target: T1, Cannabinoid receptor 1; experiment: Activation of human CB1 receptor expressed in HEK293 cells assessed as [35S]GTPgamma binding after 90 mins by liquid scintillation spectrophotometry; format: functional, cell-based
Method in brief: (§5)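 Membranes from HEK-293 cells stably expressing human CB1, pelleted at 50,000g and taken up in Tris-HCl pH 7.4 with MgCl2, EGTA and NaCl. 10 µg protein with BSA, 20 µM GDP, 0.1 nM [35S]GTPγS and graded test concentrations, 90 min at 30 °C. 2 µM CP55,940 run as internal standard; basal without agonist, nonspecific with 10 µM GTPγS. Filtration, then scintillation counting.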

[12] = system: Mus musculus; experiment: Hypothermic activity in iv dosed Harlan ICR mouse assessed as change in rectal temperature at 30 mins; format: functional; settings: 0.5 h
[13] = system: Mus musculus; experiment: Antinociceptive activity in iv dosed Harlan ICR mouse assessed as latency to heat-induced tail flicking at 20 mins; format: functional
Method in brief: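 Male ICR mice, 18–25 g, n = 6 per dose. Multiple doses iv by tail vein in emulphor–ethanol–saline 1:1:18. Tail-flick latency at 20 min, 10 s cutoff, expressed as %MPE.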

[14] = system: Mus musculus; experiment: Induction of catalepsy in iv dosed Harlan ICR mouse at 40 mins measured for 5 mins by ring immobility test; format: functional
[15] = system: Mus musculus; experiment: Locomotor activity in iv dosed Harlan ICR mouse from 5 to 15 mins by spontaneous locomotor activity test; format: functional
[16] = system: Mus musculus; experiment: Locomotor activity in Harlan ICR mouse assessed as inhibition of activity level at 6.2 umol/kg, iv from 5 to 15 mins by spontaneous locomotor activity test relative to vehicle treated control; format: functional, organism-based
Method in brief: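 Spontaneous activity in male ICR mice (18–25 g) after one iv tail-vein probe dose in 1:1:18 emulphor–ethanol–saline. Photocell beam interruptions (16 beams per chamber) recorded over 10 min, 5–15 min after dosing. Reported as % inhibition relative to the vehicle group. n = 6 per dose.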

[17] = system: Mus musculus; experiment: Antinociceptive activity in Harlan ICR mouse assessed as latency to heat-induced tail flicking at 74 umol/kg, iv at 20 mins relative to control; format: functional
[18] = system: Mus musculus; experiment: Hypothermic activity in Harlan ICR mouse assessed as change in rectal temperature at 74 umol/kg, iv at 30 mins; format: functional; method in brief: as §1
[19] = system: Mus musculus; experiment: Locomotor activity in Harlan ICR mouse assessed as inhibition of activity level at 74 umol/kg, iv from 5 to 15 mins by spontaneous locomotor activity test relative to vehicle treated control; format: functional; method in brief: as §2
[20] = species: Mus musculus; experiment: Induction of catalepsy in mouse by ring immobility test; format: functional
[21] = system: Mus musculus; experiment: Antinociceptive activity in Harlan ICR mouse assessed as latency to heat-induced tail flicking at 83 umol/kg, iv at 20 mins relative to control; format: functional
[22] = system: Mus musculus; experiment: Induction of catalepsy in Harlan ICR mouse at 83 umol/kg, iv at 40 mins measured for 5 mins by ring immobility test; format: functional; method in brief: as §4
[23] = system: Mus musculus; experiment: Locomotor activity in Harlan ICR mouse assessed as inhibition of activity level at 83 umol/kg, iv from 5 to 15 mins by spontaneous locomotor activity test relative to vehicle treated control; format: functional; method in brief: as §2
[24] = system: Mus musculus; experiment: Hypothermic activity in Harlan ICR mouse assessed as change in rectal temperature at 83 umol/kg, iv at 30 mins; format: functional; method in brief: as §1
[25] = system: Mus musculus; experiment: Locomotor activity in Harlan ICR mouse at 30 mg/kg, iv from 5 to 15 mins by spontaneous locomotor activity test in the presence of rimonabant; format: functional, organism-based; design: dose 30 mg/kg
[26] = system: Mus musculus; experiment: Induction of catalepsy in Harlan ICR mouse at 30 mg/kg, iv 40 mins measured for 5 mins by ring immobility test in the presence of rimonabant; format: functional, organism-based; design: dose 30 mg/kg
[27] = molecular target: T1, Cannabinoid receptor 1; experiment: Activation of human CB1 receptor expressed in HEK293 cells assessed as [35S]GTPgamma binding after 90 mins by liquid scintillation spectrophotometry relative to CP55940; format: functional, cell-based; method in brief: as §5
[28] = system: Mus musculus; experiment: Hypothermic activity in Harlan ICR mouse assessed as change in rectal temperature at 30 mg/kg, iv at 30 mins in the presence of rimonabant; format: functional, organism-based; design: dose 30 mg/kg
[29] = system: Mus musculus; experiment: Antinociceptive activity in Harlan ICR mouse assessed as latency to heat-induced tail flicking at 30 mg/kg, iv at 20 mins in the presence of rimonabant; format: functional, organism-based; design: dose 30 mg/kg
[30] = system: Mus musculus; experiment: Locomotor activity in Harlan ICR mouse assessed as inhibition of activity level at 66 umol/kg, iv from 5 to 15 mins by spontaneous locomotor activity test relative to vehicle treated control; format: functional; method in brief: as §2

T1 sequence (P21554 whole entry): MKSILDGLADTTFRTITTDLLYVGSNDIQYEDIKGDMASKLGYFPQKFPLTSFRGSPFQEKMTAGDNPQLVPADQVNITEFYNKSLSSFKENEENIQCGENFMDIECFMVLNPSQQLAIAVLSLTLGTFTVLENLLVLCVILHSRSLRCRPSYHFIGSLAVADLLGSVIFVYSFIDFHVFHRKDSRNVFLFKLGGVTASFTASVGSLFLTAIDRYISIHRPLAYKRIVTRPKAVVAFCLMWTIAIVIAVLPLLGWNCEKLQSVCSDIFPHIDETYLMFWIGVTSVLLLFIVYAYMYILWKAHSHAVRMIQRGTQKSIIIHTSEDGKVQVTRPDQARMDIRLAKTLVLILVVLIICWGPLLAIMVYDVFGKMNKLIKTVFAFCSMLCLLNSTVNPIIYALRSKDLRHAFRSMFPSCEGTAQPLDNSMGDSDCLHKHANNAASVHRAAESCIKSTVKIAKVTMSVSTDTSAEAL
Cannabinoid receptor 2, sequence (P34972 whole entry): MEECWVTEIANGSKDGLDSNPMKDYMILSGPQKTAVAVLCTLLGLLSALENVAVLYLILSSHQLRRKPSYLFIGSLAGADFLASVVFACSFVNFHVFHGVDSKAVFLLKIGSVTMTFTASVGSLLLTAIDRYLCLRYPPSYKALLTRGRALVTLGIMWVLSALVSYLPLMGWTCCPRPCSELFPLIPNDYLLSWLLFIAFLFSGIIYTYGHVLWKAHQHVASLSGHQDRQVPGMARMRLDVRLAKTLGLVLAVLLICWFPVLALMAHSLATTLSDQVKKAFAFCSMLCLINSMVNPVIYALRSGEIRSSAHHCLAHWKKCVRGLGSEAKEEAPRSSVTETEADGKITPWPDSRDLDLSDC

SMILES | Ratio Ki [2] | Ki [5] [nM] | Ki [6] [nM] | ED50 [12] [µmol/kg] | ED50 [13] [µmol/kg] | ED50 [15] [µmol/kg] | further results
CCCn1cc(C(=O)c2cccc3cccc(Cl)c23)c2ccccc21 | 4.8 | 642 | 134 |  |  |  | Activity [1]: inactive; Activity [3]: 72%; inhibition in vivo at 86 µmol/kg [4]: 68%
CCCn1cc(C(=O)c2cccc3cccc(Br)c23)c2ccccc21 | > 52 | > 10000 | 192 |  |  |  | inhibition in vivo at 77 µmol/kg [7]: 76%; Activity [8]: 9%; Activity [9]: -2%; Activity [10]: 5%
C=C1CC[C@@H]2[C@@H](C1)c1ccc(C(C)(C)CCCCCC)cc1OC2(C)C |  |  |  |  |  |  | Activity [11]: inactive
CCCCCn1c(C)c(C(=O)c2ccc(Br)c3ccccc23)c2ccccc21 | 5 | 14 | 2.8 |  |  |  | 
CCCCCn1cc(C(=O)c2ccc(F)c3ccccc23)c2ccccc21 | 2 | 7.2 | 3.2 | < 0.08 | 0.14 | < 0.08 | ED50 [14]: 0.58 µmol/kg
Cc1c(C(=O)c2cccc3ccccc23)c2cccc3c2n1[C@H](CN1CCOCC1)CO3 [WIN-552122] |  |  |  |  | 0.94 | 0.23 | 
CCCCCn1cc(C(=O)c2ccc(I)c3ccccc23)c2ccccc21 | 2 | 2.5 | 1.3 | 0.19 | 0.45 | 0.3 | ED50 [14]: 0.38 µmol/kg
CCCCCn1cc(C(=O)c2cccc3cccc(Br)c23)c2ccccc21 | 4 | 21 | 5.4 | 2.4 | 1.8 | 1.4 | ED50 [14]: 3.7 µmol/kg
CCCCCn1c(C)c(C(=O)c2cccc3cccc(I)c23)c2ccccc21 | 40 | 522 | 13 |  |  |  | inhibition [16]: inactive
CCCn1c(C)c(C(=O)c2ccc(Br)c3ccccc23)c2ccccc21 | 12 | 373 | 31 |  |  |  | Activity [17]: 96%; Activity [18]: -5%; inhibition in vivo at 74 µmol/kg [19]: 80%
CCCCCn1cc(C(=O)c2cccc3ccccc23)c2ccccc21 | 3.2 |  |  | 1.7 | 0.09 | 0.44 | ED50 [20]: 3 µmol/kg
CCCn1c(C)c(C(=O)c2ccc(Cl)c3ccccc23)c2ccccc21 | 9 | 187 | 22 |  |  |  | Activity [21]: 100%; Activity [22]: 70%; inhibition in vivo at 83 µmol/kg [23]: 70%; Activity [24]: -5.4%
CCCn1c(C)c(C(=O)c2ccc(F)c3ccccc23)c2ccccc21 | 14 | 530 | 38 | 30.1 | 11.9 | 9.6 | Activity [25]: inactive; Activity [26]: inactive; Emax [27]: 59%; Activity [28]: inactive; ED50 [14]: 23.2 µmol/kg; Activity [29]: inactive
CCCCCn1c(C)c(C(=O)c2cccc3cccc(Cl)c23)c2ccccc21 | 6.1 | 116 | 19 |  |  |  | inhibition in vivo at 77 µmol/kg [7]: 84%; Activity [8]: 100%; Activity [9]: -5.5%; Activity [10]: 86%
CCCCCc1cc(O)c2c(c1)OC(C)(C)[C@@H]1CCC(C)=C[C@@H]21 [DRONABINOL] |  |  |  |  |  | 3.2 | 
CCCCCn1cc(C(=O)c2cccc3cccc(I)c23)c2ccccc21 | 22 | 73 | 3.3 | 6.4 | 1.3 | 1.8 | ED50 [14]: 3.6 µmol/kg
CCCn1c(C)c(C(=O)c2cccc3cccc(Br)c23)c2ccccc21 | > 36 | > 10000 | 278 |  |  |  | Activity [17]: 72%; Activity [18]: -2.3%; inhibition in vivo at 74 µmol/kg [19]: 49%
CCCCCn1c(C)c(C(=O)c2ccc(I)c3ccccc23)c2ccccc21 | 7 | 14 | 2.1 | 2.6 | 2.5 | 1.1 | ED50 [14]: 2.5 µmol/kg
CCCn1c(C)c(C(=O)c2cccc3cccc(I)c23)c2ccccc21 | 8 | 4290 | 536 |  |  |  | inhibition [30]: inactive
CCCn1c(C)c(C(=O)c2cccc3cccc(Cl)c23)c2ccccc21 | > 57 | > 10000 | 174 |  |  |  | Activity [21]: 42%; Activity [22]: 15%; inhibition in vivo at 83 µmol/kg [23]: 70%; Activity [24]: -2.3%
CCCCCn1c(C)c(C(=O)c2ccc(Cl)c3ccccc23)c2ccccc21 | 4 | 8.9 | 2.3 |  |  |  | inhibition in vivo at 77 µmol/kg [7]: 94%; Activity [8]: 100%; Activity [9]: -6.4%; Activity [10]: 88%
CCCn1c(C)c(C(=O)c2cccc3ccccc23)c2ccccc21 |  |  |  | 99.1 | 84.7 | 18.7 | ED50 [20]: 87.2 µmol/kg
CCCn1cc(C(=O)c2ccc(Cl)c3ccccc23)c2ccccc21 | 2 | 93 | 44 |  |  |  | 
CCCCCn1cc(C(=O)c2ccc(Br)c3ccccc23)c2ccccc21 | 1 | 1.2 | 1.1 |  |  |  | 
CCCCCn1c(C)c(C(=O)c2ccc(F)c3ccccc23)c2ccccc21 | 6 | 14 | 2.2 | 0.54 | 0.48 | 0.38 | ED50 [14]: 0.99 µmol/kg
CCCn1cc(C(=O)c2ccc(Br)c3ccccc23)c2ccccc21 | 6 | 161 | 27 |  |  |  | inhibition in vivo at 77 µmol/kg [7]: 71%; Activity [8]: 75%; Activity [9]: -3.9%; Activity [10]: 26%
